In ChEMBL document CHEMBL3046507, “Synthesis and herbicidal activities of novel 3-N-substituted amino-6-methyl-4-(3-trifluoromethylphenyl)pyridazine derivatives” (2008):

Experiments:
Digitaria [1] = test: Herbicidal activity against Digitaria adscendens assessed as inhibition of fresh plant weight at 750 g/ha using preemergence protocol measured after 24 days under green house conditions; conditions: in Digitaria adscendens, pre-emergence
Amaranthus retroflexus [2] = test: Herbicidal activity against Amaranthus retroflexus assessed as inhibition of fresh plant weight at 750 g/ha using preemergence protocol measured after 24 days under green house conditions; conditions: pre-emergence
Amaranthus retroflexus [3] = test: Herbicidal activity against Amaranthus retroflexus assessed as inhibition of fresh plant weight at 150 g/ha using postemergence protocol measured after 24 days under green house conditions; conditions: post-emergence
Echinochloa crus-galli [4] = test: Herbicidal activity against Echinochloa crus-galli (barnyard grass) assessed as inhibition of fresh plant weight at 750 g/ha using postemergence protocol measured after 24 days under green house conditions; conditions: post-emergence
Amaranthus retroflexus [5] = test: Herbicidal activity against Amaranthus retroflexus assessed as inhibition of fresh plant weight at 75 g/ha using postemergence protocol measured after 24 days under green house conditions; conditions: post-emergence
Spirodela polyrhiza [6] = test: Inhibition of chlorophyll in Spirodela polyrhiza fronds at 10 ug/mL using light intensity of 45 uE/m2/s measured after 7 days; type: functional; conditions: 168 h
Method in brief: (§1)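 Giant duckweed assay. Compound in DMF dropped onto filter paper, solvent evaporated 15 min, paper placed in flask with 15 mL fresh medium and shaken >10 min. 10 fronds inoculated per flask and grown 7 days at 23-26 °C, 16 h light/8 h dark, ca. 45 µE m^-2 s^-1. DMF plus medium served as control. Chl extracted in 96% ethanol overnight at 4 °C; OD read at 665 and 649 nm; content expressed as percent of control.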

[7] = test system: Brassica rapa subsp. oleifera; test: Herbicidal activity against Brassica rapa subsp. oleifera assessed as inhibition of fresh plant weight at 75 g/ha using postemergence protocol measured after 24 days under green house conditions; conditions: post-emergence
[8] = test system: Brassica rapa subsp. oleifera; test: Herbicidal activity against Brassica rapa subsp. oleifera assessed as inhibition of fresh plant weight at 300 g/ha using postemergence protocol measured after 24 days under green house conditions; conditions: post-emergence
[9] = test system: Brassica rapa subsp. oleifera; test: Herbicidal activity against Brassica rapa subsp. oleifera assessed as inhibition of fresh plant weight at 750 g/ha using postemergence protocol measured after 24 days under green house conditions; conditions: post-emergence
[10] = test system: Brassica rapa subsp. oleifera; test: Herbicidal activity against Brassica rapa subsp. oleifera assessed as inhibition of fresh plant weight at 150 g/ha using postemergence protocol measured after 24 days under green house conditions; conditions: post-emergence
Spirodela polyrhiza [11] = test: Inhibition of chlorophyll in Spirodela polyrhiza fronds at 1 ug/mL using light intensity of 45 uE/m2/s measured after 7 days; type: functional; conditions: 168 h
Method in brief: as §1

[12] = test system: Brassica rapa subsp. oleifera; test: Herbicidal activity against Brassica rapa subsp. oleifera assessed as inhibition of fresh plant weight at 600 g/ha using postemergence protocol measured after 24 days under green house conditions; conditions: post-emergence
[13] = test system: Brassica rapa subsp. oleifera; test: Herbicidal activity against Brassica rapa subsp. oleifera assessed as inhibition of fresh plant weight at 750 g/ha using preemergence protocol measured after 24 days under green house conditions; conditions: pre-emergence
Echinochloa crus-galli [14] = test: Herbicidal activity against Echinochloa crus-galli (barnyard grass) assessed as inhibition of fresh plant weight at 750 g/ha using preemergence protocol measured after 24 days under green house conditions; conditions: pre-emergence
Amaranthus retroflexus [15] = test: Herbicidal activity against Amaranthus retroflexus assessed as inhibition of fresh plant weight at 750 g/ha using postemergence protocol measured after 24 days under green house conditions; conditions: post-emergence
Amaranthus retroflexus [16] = test: Herbicidal activity against Amaranthus retroflexus assessed as inhibition of fresh plant weight at 300 g/ha using postemergence protocol measured after 24 days under green house conditions; conditions: post-emergence
Amaranthus retroflexus [17] = test: Herbicidal activity against Amaranthus retroflexus assessed as inhibition of fresh plant weight at 600 g/ha using postemergence protocol measured after 24 days under green house conditions; conditions: post-emergence
Digitaria [18] = test: Herbicidal activity against Digitaria adscendens assessed as inhibition of fresh plant weight at 750 g/ha using postemergence protocol measured after 24 days under green house conditions; conditions: in Digitaria adscendens, post-emergence

SMILES	inhibition at 750 g/ha (Digitaria [1]) [%]	inhibition at 750 g/ha (Amaranthus retroflexus [2]) [%]	inhibition at 150 g/ha (Amaranthus retroflexus [3]) [%]	inhibition at 750 g/ha (Echinochloa crus-galli [4]) [%]	inhibition at 75 g/ha (Amaranthus retroflexus [5]) [%]	inhibition at 10 µg/mL (Spirodela polyrhiza [6]) [%]	inhibition at 75 g/ha [7] [%]	inhibition at 300 g/ha [8] [%]	inhibition at 750 g/ha [9] [%]	inhibition at 150 g/ha [10] [%]	inhibition at 1 µg/mL (Spirodela polyrhiza [11]) [%]	inhibition at 600 g/ha [12] [%]	inhibition at 750 g/ha [13] [%]	inhibition at 750 g/ha (Echinochloa crus-galli [14]) [%]	inhibition at 750 g/ha (Amaranthus retroflexus [15]) [%]	inhibition at 300 g/ha (Amaranthus retroflexus [16]) [%]	inhibition at 600 g/ha (Amaranthus retroflexus [17]) [%]	inhibition at 750 g/ha (Digitaria [18]) [%]
Cc1cc(-c2cccc(C(F)(F)F)c2)c(Nc2ccccc2)nn1	43	33	41	15	18	100	66	84	99	74	100	92	48	43	60	43	61	0
Cc1cccc(Nc2nnc(C)cc2-c2cccc(C(F)(F)F)c2)c1	7	81	23	29		100		30	79	0	100	42	18	8	64	25	52	6
Cc1ccc(Nc2nnc(C)cc2-c2cccc(C(F)(F)F)c2)cc1	17	90	17	2		96		54	99	39	95	59	82	0	85	28	59	18
Cc1cc(-c2cccc(C(F)(F)F)c2)c(Nc2ccccc2F)nn1	15	0	48	21	39	100	60	88	100	67	100	96	18	0	100	58	75	40
Cc1cc(-c2cccc(C(F)(F)F)c2)c(Nc2ccc(F)cc2)nn1	0	19	43	23	32	100	55	83	88	58	100	93	8	2	85	55	64	0
